Data reported in ChEMBL document CHEMBL4190209, “Terpenoids from Euphorbia soongarica and Their Multidrug Resistance Reversal Activity” (J Nat Prod, 2017).

Legend:
KB = assay: Cytotoxicity against human KB cells assessed as growth inhibition after 72 hrs by MTT assay; format: functional, cell-based
Homo sapiens [1] = organism: Homo sapiens; assay: Inhibition of P-gp in human KBv200 cells assessed as increase in intracellular rhodamine123 accumulation by measuring fluorescence activity ratio at 10 uM incubated for 4 hrs followed by rhodamine123 addition measured after 1 hr by flow cytometry; format: cell-based
Method in brief: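 KBv200 cells were plated at 1.5 × 10^5/mL and left overnight. Compounds were added at 10 μM in DMSO, with verapamil as reference, for 4 h at 37 °C, 5% CO2. Rho123 at 10 μM was then added for 1 h. Cells were washed twice, resuspended in ice-cold PBS and analysed by flow cytometry. FAR = (F treated − F DMSO control)/(F untreated − F DMSO control).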

[2] = Cytotoxicity against human KBv200 cells assessed as growth inhibition after 72 hrs by MTT assay; format: functional, cell-based; settings: KBv200, 72 h
Homo sapiens [3] = organism: Homo sapiens; assay: Inhibition of P-gp in human KBv200 cells assessed as potentiation of navelbine-induced cytotoxicity by measuring reduction in navelbine IC50 at 10 uM after 72 hrs by MTT assay relative to control; format: cell-based
Method in brief: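 KBv200 cells were seeded at 2500 cells/well for 12 h. Navelbine was added at 0.003–30 μM (0.003, 0.01, 0.03, 0.1, 0.3, 1, 3, 10, 30), alone or with modulator at 1, 3 or 10 μM, or with verapamil at 10 μM. Incubation was 72 h, followed by MTT read at A570. Navelbine IC50 came from percent growth inhibition. Reversal fold = IC50 of navelbine alone / IC50 of the combination.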

| Compound | IC50 (KB) [µM] | Ratio (Homo sapiens [1]) | IC50 [2] [µM] | fold change (FC) (Homo sapiens [3]) |
| --- | --- | --- | --- | --- |
| C[C@H]1C[C@]2(O)C(=O)[C@@]3(C)[C@H](OC(=O)c4ccccc4)[C@@H]4[C@H](CC[C@@]3(C)[C@H](O)[C@H]2[C@H]1O)C4(C)C | 26.6 | 0.97 | 29 |  |
| CC1=C2C=C3CC[C@@H]4C(C)(C)[C@@H](O)CC[C@@]4(C)[C@@H]3C[C@H]2OC1=O [HELIOSCOPINOLIDE B] | 20.8 | 0.49 | > 30 |  |
| CC(=O)O[C@]12C[C@H](C)[C@H](O)[C@@H]1/C=C(\C)CC[C@H]1[C@@H](/C=C(\C)C2=O)C1(C)C [JOLKINOL D] | 25.9 | 0.66 | 19.9 |  |
| COc1ccc(CCN(C)CCCC(C#N)(c2ccc(OC)c(OC)c2)C(C)C)cc1OC (stereo not drawn) |  | 2.25 |  | 259 |
| CC(=O)CC/C(=C/C1=C(C)CCC1=O)C(C)C [LITSEACHROMOLAEVANE B] | > 30 | 0.4 | > 30 |  |
| C[C@H]1CC2=C([C@H]1O)[C@@H](O)[C@]1(C)CC[C@H]3[C@@H]([C@@H](OC(=O)c4ccccc4)[C@]1(C)C2=O)C3(C)C | 13.5 | 1.79 | 16.1 |  |
| C/C1=C\[C@@H]2[C@H](CC[C@@]3(C)O[C@@H]3[C@H]3[C@@H](O)[C@@H](C)C[C@]3(OC(=O)/C=C/c3ccccc3)C1=O)C2(C)C [JOLKINOL B] | 19.8 | 3.61 | 18.2 |  |
| CC(=O)[C@@H]1CC[C@]2(C)C3=C(CC[C@@]12C)[C@@]1(C)CC[C@H](O)C(C)(C)[C@@H]1CC3=O | > 30 | 0.98 | > 30 |  |
| C=C1CC[C@H]2[C@@H](/C=C(\C)C(=O)[C@@]3(OC(C)=O)C[C@H](C)[C@H](O)[C@@H]3[C@H]1O)C2(C)C | > 30 | 0.7 | > 30 |  |
| C/C1=C\[C@@H]2[C@H](C[C@@H](O)[C@@]3(C)O[C@@H]3[C@H]3[C@@H](OC(=O)c4ccccc4)[C@@H](C)C[C@]3(O)C1=O)C2(C)C | > 30 | 0.44 | > 30 |  |
| C[C@H]1C[C@]2(OC(=O)c3ccccc3)C(=O)[C@@]3(C)[C@@H]4[C@@H](O)C(C)(C)[C@H]4CC[C@@]3(C)[C@H](O)[C@H]2[C@H]1O | 20.1 | 0.63 | > 30 |  |
| C[C@H]1C[C@]2(OC(=O)/C=C/c3ccccc3)C(=O)[C@@]3(C)[C@@H]4[C@@H](O)C(C)(C)[C@H]4CC[C@@]3(C)[C@H](O)[C@H]2[C@H]1O | 10.9 | 1.47 | 10.6 |  |
| CC1(C)CC[C@]2(C)CC(=O)[C@]3(C)C4=C(CC[C@@]3(C)[C@@H]2C1)[C@@]1(C)CC[C@H](O)C(C)(C)[C@@H]1CC4=O | 10.3 | 0.95 | 12 |  |
| CC1=C2C=C3CC[C@@H]4C(C)(C)C(=O)CC[C@@]4(C)[C@@H]3C[C@H]2OC1=O [HELIOSCOPINOLIDE E] | 22.4 | 0.45 | > 30 |  |
| C=C1CC[C@H]2[C@@H]([C@@H]3[C@@H]1C1=C(C[C@H](C)C1=O)[C@@H](O)[C@@]3(C)O)C2(C)C | > 30 | 0.76 | > 30 |  |
| CC(=O)/C=C/C[C@@H](C)[C@@H]1CC[C@]2(C)C3=C(CC[C@@]12C)[C@@]1(C)CC[C@H](O)C(C)(C)[C@@H]1CC3=O | 21.6 | 1.3 | 22.9 |  |
| CC(=O)O[C@H]1C(=O)[C@@]2(C)[C@H]([C@H](OC(=O)c3ccccc3)[C@]3(O)C[C@H](OC(=O)[C@H](O)[C@@H](NC(=O)c4ccccc4)c4ccccc4)C(C)=C1C3(C)C)[C@]1(OC(C)=O)CO[C@@H]1C[C@@H]2O [PACLITAXEL] | 0.0036 |  | 2.12 |  |
| CC(=O)O[C@]12C[C@H](C)[C@H](O)[C@@H]1[C@@H](O)/C(C)=C/C[C@H]1[C@@H](/C=C(\C)C2=O)C1(C)C | > 30 | 1.27 | > 30 |  |
| C/C1=C\[C@@H]2[C@H](CC[C@@]3(C)O[C@@H]3[C@H]3[C@@H](O)[C@@H](C)C[C@]3(OC(=O)c3ccccc3)C1=O)C2(C)C [LATILAGASCENE F] | > 30 | 1.3 | > 30 |  |
| C[C@@H]1C[C@]2(O)C(=O)[C@@]3(C)[C@H](OC(=O)c4ccccc4)[C@@H]4[C@H](CC[C@@]3(C)[C@H](O)[C@H]2[C@H]1O)C4(C)C | > 30 | 0.94 | 29.2 |  |
| C[C@H](/C=C/C=O)[C@@H]1CC[C@]2(C)C3=C(CC[C@@]12C)[C@@]1(C)CC[C@H](O)C(C)(C)[C@@H]1CC3=O | > 30 | 1.25 | > 30 |  |
| C/C1=C/C[C@H]2[C@@H](/C=C(\C)C(=O)[C@@]3(OC(=O)c4ccccc4)C[C@H](C)[C@H](O)[C@@H]3[C@H]1O)C2(C)C | 27.2 | 1.13 | > 30 |  |
| C[C@H]1C[C@]2(OC(=O)/C=C/c3ccccc3)C(=O)/C(CO)=C/[C@@H]3[C@H](CC[C@@]4(C)O[C@H]4[C@H]2[C@H]1O)C3(C)C | > 30 | 0.35 | > 30 |  |
| CC(=O)N[C@@H]1[C@@H]2[C@H](CC[C@@]3(C)[C@H](O)[C@H]4[C@@H](OC(=O)/C=C/c5ccccc5)[C@@H](C)C[C@]4(O)C(=O)[C@@]13C)C2(C)C | > 30 | 1.51 | > 30 |  |
| C/C1=C\[C@@H]2[C@H](C[C@@H](O)/C(C)=C/[C@H]3[C@@H](OC(=O)c4ccccc4)[C@@H](C)C[C@]3(O)C1=O)C2(C)C | 21.4 | 0.43 | 20.6 |  |
